What was measured:
[1] = test system: human bladder cancer EJ cell line; experiment: Cell viability MTT assay; type: cell-based
Summary of the method: (§1)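 Cells seeded at 5×10^3 per well: EJ in RPMI 1640, SV-HUC-1 in F-12K, both with 10% FBS. Test compound came from 25 mmol/L DMSO stock diluted in serum-free medium or PBS. Series run at graded concentrations for 24 h, or at 1.0 μM over varying times. MTT added for 4 h at 37 °C, formazan dissolved in DMSO, A570 read. Viability relative to untreated (100%); ≥3 repeats.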

[2] = test system: EJ cells; experiment: Annexin V-FITC/PI staining flow cytometry of apoptosis; type: cell-based, human; details: for Percentage of apoptotic cells (Annexin V-FITC/PI flow cytometry) / Effect of caspase inhibitors on induced apoptosis: 1.0 μM, 24 h; for Percentage of apoptotic cells (Annexin V-FITC/PI flow cytometry): mean ± SD; for Effect of caspase inhibitors on induced apoptosis: with 20 μM Z-LEHD-FMK or z-DEVD-fmk (Ac-DEVD-CHO)
Summary of the method: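 EJ cells were seeded at 1×10^6 per well, left overnight, then given 1.0 μM test compound for 24 h. Some wells also received 20 μM caspase-3 (Ac-DEVD-CHO) or caspase-9 (Z-LEHD-FMK) inhibitor, or a 2 h pretreatment with 5 mM NAC. Harvested cells were stained with Annexin V-FITC/PI and read by flow cytometry for percent apoptotic cells. Mean ± SD of triplicates.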

[3] = test system: EJ cells; experiment: EdU incorporation assay; type: cell-based, human; details: 1.0 μM, 24 h, then 50 μM EdU 4 h
Summary of the method: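 EJ cells at 5×10^3 per well treated 24 h with 1.0 μM test compound, washed, then labelled with 50 μM EdU for 4 h at 37 °C in the dark. Fixed in 4% formaldehyde 15 min at room temperature, permeabilised in 0.5% Triton X-100 20 min. Apollo cocktail 30 min, Hoechst 33342 30 min, fluorescence microscopy. Mean ± SD of triplicates.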

[4] = test system: Bax; experiment: Western blotting analysis of Bax; type: cell-based, human; details: EJ cells, 1.0 μM, 24 h
Summary of the method: (§2)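 EJ cells received 1.0 μM test compound for 24 h, with or without 2 h pretreatment with 5 mM NAC. Lysed in RIPA with protease inhibitor; 30 μg protein (BCA) run on 10–12% SDS-PAGE and moved to PVDF. Blocked 30 min at room temperature in TBS, 0.1% Triton X-100, 5% milk. Primary antibody overnight at 4 °C, HRP secondary 1 h, ECL detection. GAPDH loading control.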

[5] = test system: EJ cells; experiment: AO/EB dual staining, morphological assessment of apoptotic cells; type: cell-based, human; details: 1.0 μM, 24 h, mean ± SD
Summary of the method: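 EJ cells (RPMI 1640, 10% FBS, 37 °C, 5% CO2) exposed to 1.0 μM test compound for 24 h, then trypsinised, pelleted and PBS-washed. Stained with 100 μg/mL AO and 100 μg/mL EB for 10 min at 4 °C in the dark. Scored by fluorescence microscopy for nuclear condensation and shrinkage. Apoptotic rate = apoptotic cells/total counted. Mean ± SD of triplicates.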

[6] = test system: human immortalized uroepithelium cell line SV-HUC-1; experiment: Cell viability MTT assay; type: cell-based; details: SV-HUC-1 normal uroepithelium cells
Summary of the method: as §1

[7] = test system: Bcl-2; experiment: Western blotting analysis of Bcl-2; type: cell-based, human; details: EJ cells, 1.0 μM, 24 h
Summary of the method: as §2

[8] = test system: EJ cells; experiment: Colony-formation assay; type: cell-based, human; details: 1.0 μM, 24 h, then 10 days growth
Summary of the method: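 EJ cells at 1×10^6 per well given 1.0 μM test compound for 24 h. Harvested and replated at 5×10^2 cells per well in fresh 10% FBS medium, then grown 10 days. Colonies fixed, stained with 1% crystal violet in 10% methanol and counted blinded under a microscope. Mean ± SD of triplicates.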

[9] = test system: ROS production in EJ cells; experiment: Intracellular reactive oxygen species detection; type: cell-based, human; details: 1.0 μM, 24 h, DCFH-DA, fluorescence microplate reader
Summary of the method: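 EJ cells, with or without 2 h pretreatment with 5 mM NAC, were given 1.0 μM test compound for 24 h. After PBS washes, loaded with 10 μM DCFH-DA for 30 min at 37 °C and washed again. Imaged by fluorescence microscopy and quantified on a plate reader (ex 485/em 520 nm). Values given as percent of control.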

[10] = test system: caspase-9; experiment: Caspase-9 activity measurement in cell lysates; type: cell-based, human; details: EJ cells, 1.0 μM, 24 h, vs control and TAT-treated cells
Summary of the method: (§3)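 EJ cells treated for 24 h with 1.0 μM test compound. Lysates were mixed with buffer containing pNA substrate added at 2 mM: Ac-DEVD-pNA for caspase-3, Ac-LEHD-pNA for caspase-9. Incubated 4 h at 37 °C in the dark, then absorbance read at 405 nm. Activity given as ratio of treated to untreated control cells.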

[11] = test system: caspase-3; experiment: Caspase-3 activity measurement in cell lysates; type: cell-based, human; details: EJ cells, 1.0 μM, 24 h, vs control and TAT-treated cells
Summary of the method: as §3

[12] = Equilibrium solubility assay; type: physicochemical; details: shake-flask, distilled water pH 7.0, 37°C, UV spectrophotometry; stayed at this level for 6-24 h

| Structure (SMILES) | Concentration inducing clear cytotoxic effects ([1]; EJ cells, MTT) [nM] | IC50 ([1]; Homo sapiens, EJ, 24 h, read-out: 50% inhibitory concentration (IC50)) [µM] | Percentage of apoptotic cells (Annexin V-FITC/PI flow cytometry) [2] | Effect of caspase inhibitors on induced apoptosis [2] | Number of EdU+ cells [3] | Bax expression level [4] | Percentage of apoptotic cells (AO/EB) [5] | Effect on cell viability [6] | Bcl-2 protein level [7] | Colony growth [8] | ROS production [9] | Caspase-9 activity [10] | Caspase-3 activity [11] | Stirring time at which solubility reached its peak [12] [h] | Effect on apoptosis, NAC treatment alone ([2]; 5 mM NAC in the absence of GA and GA-TAT) |
| --- | --- | --- | --- | --- | --- | --- | --- | --- | --- | --- | --- | --- | --- | --- | --- |
| CC(C)=CCC[C@]1(C)C=Cc2c(O)c3c(c(CC=C(C)C)c2O1)O[C@]12C(=C[C@@H]4C[C@H]1C(C)(C)O[C@@]2(C/C=C(/C)C(=O)O)C4=O)C3=O [GA, Gambogic acid] | 1000 | 4.95 | 21.3%±2.27% | completely suppressed | significantly reduced | upregulated | 19.18%±4.35% | nearly unaffected | not affected | significantly decreased | substantially increased | increased | increased |  |  |
| CC(C)=CCC[C@]1(C)C=Cc2c(O)c3c(c(CC=C(C)C)c2O1)O[C@]12C(=C[C@@H]4C[C@H]1C(C)(C)O[C@@]2(C/C=C(/C)C(=O)N[C@@H](CS)C(=O)N[C@@H](Cc1ccc(O)cc1)C(=O)NCC(=O)N[C@@H](CCCNC(=N)N)C(=O)N[C@@H](CCCCN)C(=O)N[C@@H](CCCCN)C(=O)N[C@@H](CCCNC(=N)N)C(=O)N[C@@H](CCCNC(=N)N)C(=O)N[C@@H](CCC(N)=O)C(=O)N[C@@H](CCCNC(=N)N)C(=O)N[C@@H](CCCNC(=N)N)C(=O)N[C@@H](CCCNC(=N)N)C(=O)O)C4=O)C3=O [GA-TAT] |  |  | 46.4%±4.86% | partially inhibited | markedly less | upregulated | 42.15%±5.23% | nearly unaffected | downregulated | further reduced | significantly higher | further enhanced | further enhanced | 4 |  |
| CC(=O)N[C@@H](CS)C(=O)O [NAC, N-acetyl-L-cysteine] |  |  |  |  |  |  |  |  |  |  |  |  |  |  | did not significantly affect apoptosis |
